Data set [1] deals with L1210. The experiment in a line: Antitumor activity against L1210 Leukemia in mice at a dose of 30 mg/kg expressed as percent of increase in life span after day 60s was determined; no effect. The class given is functional, organism-based. Set-up: dose 30 mg/kg. The conditions noted are these: Mus musculus. Summed up: (§1)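 L1210 leukemia-bearing mice, 10 per group; controls got saline or solvent. Dose was dissolved in 0.2 mL DMSO, diluted to 10 mL with 0.9% NaCl, and given as one ip injection (0.1 mL/10 g body weight) 1 day after transplantation. %ILS = [(T − C)/C] × 100 from median survival days, treated versus untreated. Cures were counted on day 60 after transplantation.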

In data set [2] the test system is L1210. The experiment in a line: Antitumor activity against L1210 Leukemia in mice at a dose of 100 mg/kg expressed as percent of increase in life span after day 60s was determined; no effect. Format: functional, organism-based. Set-up: dose 100 mg/kg. Conditions: Mus musculus. An outline of the steps: as §1
Data set [3] has as its system L1210. The experiment in a line: Antitumor activity against L1210 Leukemia in mice at a dose of 200 mg/kg was determined. The class given is functional, Mus musculus. Summed up:
(§2)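 L1210 leukemia in mice, 10 per group, treated with one ip injection 1 day after tumor transplantation at 0.1 mL/10 g body weight. Dose was dissolved in 0.2 mL DMSO and diluted to 10 mL with 0.9% NaCl. Controls received saline or solvent. %ILS = [(T − C)/C] × 100, using median survival days. Cures were scored on day 60 post-transplant.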

Data set [4] concerns L1210. The experiment in a line: Antitumor activity against L1210 Leukemia in mice at a dose of 30 mg/kg was determined. Format: functional, Mus musculus. An outline of the steps:
as §2

In data set [5] the test system is L1210. The experiment in a line: Antitumor activity against L1210 Leukemia in mice at a dose of 200 mg/kg expressed as percent of increase in life span after day 60s was determined. The class given is functional. Conditions: Mus musculus. Summed up:
as §1

The test system of data set [6] is L1210. The experiment in a line: Antitumor activity against L1210 Leukemia in mice at a dose of 30 mg/kg expressed as percent of increase in life span after day 60s was determined. The class given is functional. Conditions: Mus musculus. Summed up: as §1
The nature of data set [7]: Antitumor activity against L1210 Leukemia in mice expressed as 50% lethal dose was determined at 200 mg/kg. The conditions noted are these: mouse, in vivo. The class given is ADME, organism-based. Set-up: dose 200 mg/kg.
Data set [8] deals with L1210. The experiment in a line: Antitumor activity against L1210 Leukemia in mice at a dose of 100 mg/kg was determined. Format: functional, Mus musculus. Summed up:
as §2

A short description of data set [9]: Antitumor activity against L1210 Leukemia in mice expressed as 50% lethal dose was determined at a dose of 100 mg/kg. Conditions: mouse, in vivo. Also on record: dose 100 mg/kg. Format: ADME, organism-based.
Data set [10] concerns L1210. The experiment in a line: Antitumor activity against L1210 Leukemia in mice at a dose of 200 mg/kg expressed as percent of increase in life span or the percent of surviving animals on day 60 was determined. Format: functional. Conditions: Mus musculus, L1210, 1440 h. An outline of the steps:
as §1

Data set [11] has as its system L1210. The experiment in a line: Antitumor activity against L1210 Leukemia in mice at a dose of 50 mg/kg was determined. The class given is functional, Mus musculus. An outline of the steps:
as §2

The subject of data set [12] is L1210. The experiment in a line: Antitumor activity against L1210 Leukemia in mice at a dose of 100 mg/kg expressed as percent of increase in life span after day 60s was determined. The class given is functional. Conditions: Mus musculus. An outline of the steps:
as §1

Data set [13] deals with L1210. The experiment in a line: Antitumor activity against L1210 Leukemia in mice at a dose of 50 mg/kg expressed as percent of increase in life span after day 60s was determined. The class given is functional. Conditions: Mus musculus. Summed up:
as §1

In data set [14] the test system is L1210. The experiment in a line: Antitumor activity against L1210 Leukemia in mice at a dose of 130 mg/kg was determined. Format: functional, Mus musculus.
Data set [15] in a line: Antitumor activity against L1210 Leukemia in mice expressed as 50% lethal dose was determined at a dose of 130 mg/kg. The class given is ADME, organism-based. Also on record: dose 130 mg/kg. Conditions: mouse, in vivo.

Structures are written as SMILES. Active and inactive are the calls of the source. The calls are words filed in the database; no cut-off is given here. Peptide text beside a SMILES is read from it. * marks the point of attachment. Carbamoyl(2-ClEt,NO) = O=NN(CCCl)C(=O)*; Boc = CC(C)(C)OC(=O)*; For = O=C*

Consider `CC(C)[C@H](NC(=O)[C@@H]1CCCN1C(=O)[C@H](CCCCNOC(=O)C(C)(C)C)NC(=O)[C@@H]1CCCN1C(=O)N(CCCl)N=O)C(N)=O`, for which the ILS result in data set [1] and in data set [2] was “inactive” throughout.
For the molecule `CC(C)[C@H](NC(=O)[C@@H]1CCCN1C(=O)[C@H](CCCCNC(=O)N(CCCl)N=O)NC(=O)[C@@H]1CCCN1C(=O)N(CCCl)N=O)C(N)=O` ({Carbamoyl(2-ClEt,NO)}-PK(Carbamoyl(2-ClEt,NO))PV-NH2), the MED in [3] turned out to be 0.28 mmol/kg; in data set [4], 0.042 mmol/kg; in [8], 0.14 mmol/kg. Besides, the ILS (commonly the gain in survival time of treated over control animals, in per cent) at 200 mg/kg in data set [5] was 120%. Besides, the ILS at 30 mg/kg in data set [6] stood at 100%. The LD50 (usually the dose at which mortality reaches 50%) in [7] is 220 mg/kg.
With `CC(C)[C@H](NC(=O)[C@@H]1CCCN1C(=O)N(CCCl)N=O)C(N)=O`, the LD50 in data set [9] stood at 150 mg/kg. The molecule also displayed an MED in data set [8] of 0.28 mmol/kg.
Take `CC(C)[C@H](NC(=O)[C@@H]1CCCN1C(=O)[C@H](CCCCNC(=O)OC(C)(C)C)NC(=O)[C@@H]1CCCN1C(=O)N(CCCl)N=O)C(N)=O` ({Carbamoyl(2-ClEt,NO)}-PK(Boc)PV-NH2) [listing 1 of 2 here]: the results for the MED in data set [3], in data set [4] and in data set [8] were 0.3 mmol/kg, 0.045 mmol/kg and 0.15 mmol/kg, respectively. The molecule further yielded an ILS at 200 mg/kg in [10] of 30%.
In data set [8], `CC(C)[C@H](NC(=O)[C@@H]1CCCN1C(=O)[C@@H](N)CCCCNC=O)C(N)=O.Cl` (H-Lys(For)-Pro-Val-NH2) came in with an MED of 0.24 mmol/kg. Moreover, the ILS entry in data set [2] was “inactive”.
Turning to `CC(C)[C@H](NC(=O)[C@@H]1CCCN1C(=O)[C@H](CCCCNC=O)NC(=O)[C@@H]1CCCN1C(=O)N(CCCl)N=O)C(N)=O` ({Carbamoyl(2-ClEt,NO)}-PK(For)PV-NH2), the MED in data set [3] is 0.32 mmol/kg; in [11], 0.083 mmol/kg; in data set [8] it was 0.16 mmol/kg. Also, in data set [12], the ILS at 100 mg/kg was found to be 80%. In data set [5], this molecule had an ILS at 200 mg/kg of 80%. For the same molecule, the ILS at 50 mg/kg in [13] stood at 40%. In data set [7], this molecule returned an LD50 of 250 mg/kg.
The molecule `CC(C)[C@H](NC(=O)[C@@H]1CCCN1C(=O)[C@H](CCCCNC(=O)N(CCCl)N=O)NC(=O)N(CCCl)N=O)C(N)=O` gave an ILS at 100 mg/kg in data set [12] of 380%. Moreover, the LD50 in data set [9] stood at 250 mg/kg. The molecule further showed an MED in [8] of 0.16 mmol/kg.
In data set [7], `CC(C)[C@H](NC(=O)[C@@H]1CCCN1C(=O)[C@H](CCCCNC(=O)OC(C)(C)C)NC(=O)[C@@H]1CCCN1C(=O)N(CCCl)N=O)C(N)=O` ({Carbamoyl(2-ClEt,NO)}-PK(Boc)PV-NH2) [listing 2 of 2 here] yielded an LD50 of 300 mg/kg.
The molecule `NC(=O)C1CCCN1C(=O)N(CCCl)N=O` (centres undefined) returned an ILS at 100 mg/kg in data set [12] of 420%. In [9], this molecule came in with an LD50 of 140 mg/kg. In addition, in [8], the MED was 0.403 mmol/kg.
In the case of `CC(C)[C@H](NC(=O)[C@@H]1CCCN1C(=O)[C@H](CCCCNC=O)NC(=O)N(CCCl)N=O)C(N)=O`, the MED turned out to be 0.4 mmol/kg in data set [3], 0.059 mmol/kg in data set [4] and 0.2 mmol/kg in data set [8]. Also, in data set [12], the ILS at 100 mg/kg stood at 110%. In [5], this molecule registered an ILS at 200 mg/kg of 190%. In [6], this molecule showed an ILS at 30 mg/kg of 70%. Further, in [7], the LD50 was determined as 260 mg/kg.
Molecule `CC(C)[C@H](NC(=O)[C@@H]1CCCN1C(=O)[C@H](CCCCN)NC(=O)N(CCCl)N=O)C(N)=O.Cl` returned an MED in data set [14] of 0.25 mmol/kg. In [15], this molecule returned an LD50 of 175 mg/kg.

Values taken from ChEMBL document CHEMBL1123865, “Synthesis and antitumor activity of N-terminal proline-containing peptide-(chloroethyl)nitrosoureas” (J Med Chem, 1987).
